Read-outs that look alike come from different tables or passages of the source.
Format: in vitro ADME, rat
In short: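 Spiked rat plasma held under storage and analysis conditions, then quantified by UPLC-MS/MS. Work-up: IS (working solution 100 ng/mL) added, protein precipitation with acetonitrile (3 volumes), vortex 1 min, centrifugation 13,000 g for 10 min at 4°C, supernatant injected. Separation: BEH C18 column at 40°C, acetonitrile/0.1% formic acid gradient at 0.40 mL/min, 3.0 min run.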

Measured: Stability in rat plasma samples

CCc1nc(C(N)=O)c(Nc2ccc(N3CCC(N4CCN(C)CC4)CC3)c(OC)c2)nc1NC1CCOCC1 [Gilteritinib]
stable: at room temperature for at least 24 h | at −20°C for at least 31 days | in the auto-sampler (10°C) for at least four hours | three complete freeze (−20°C)/thaw (RT) cycles
